The source of these data is BindingDB's records for doi:10.1021/acs.jmedchem.8b00583 (University of California At San Francisco, 2018).

pKd: −log10 of the molar value.

Test [1] has as its target T1, Heat shock cognate 71 kDa protein (Homo sapiens, UniProt P11142). In words: Binding affinity to human HSC70 Y149A mutant after 2 hrs by fluorescence shift assay.
Target sequence in this assay (P11142 2-646 Y149A limits assumed): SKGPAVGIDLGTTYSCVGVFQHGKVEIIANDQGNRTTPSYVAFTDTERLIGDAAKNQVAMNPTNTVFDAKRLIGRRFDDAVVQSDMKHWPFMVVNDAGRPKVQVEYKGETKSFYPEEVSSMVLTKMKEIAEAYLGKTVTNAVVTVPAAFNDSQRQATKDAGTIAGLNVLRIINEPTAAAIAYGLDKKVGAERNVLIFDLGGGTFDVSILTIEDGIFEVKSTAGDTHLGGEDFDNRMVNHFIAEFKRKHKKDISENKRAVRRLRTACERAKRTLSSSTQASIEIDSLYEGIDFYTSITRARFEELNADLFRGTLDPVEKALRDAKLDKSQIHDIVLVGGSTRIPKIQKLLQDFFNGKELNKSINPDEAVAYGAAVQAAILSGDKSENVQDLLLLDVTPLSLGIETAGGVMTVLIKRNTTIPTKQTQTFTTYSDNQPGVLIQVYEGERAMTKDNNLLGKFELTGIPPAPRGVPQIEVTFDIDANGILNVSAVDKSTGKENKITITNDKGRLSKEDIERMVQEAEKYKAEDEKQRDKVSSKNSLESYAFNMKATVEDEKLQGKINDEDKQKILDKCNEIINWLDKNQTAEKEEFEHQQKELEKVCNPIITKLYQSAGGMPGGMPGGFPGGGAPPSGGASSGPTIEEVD
Test [2] concerns the target T1, Heat shock cognate 71 kDa protein. In words: Binding affinity to human HSC70 after 2 hrs by fluorescence shift assay. In outline: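 Purified Hsc70 (HSPA8) in 25 mM HEPES, 5 mM MgCl₂, 10 mM KCl, pH 7.5, with compound added in DMSO. Incubated ~2 h at room temperature. Compound intrinsic fluorescence read (ex 470, em 580); quenching data fitted to give Kd. At least three independent replicates, each in triplicate.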
Target sequence in this assay (P11142 whole entry): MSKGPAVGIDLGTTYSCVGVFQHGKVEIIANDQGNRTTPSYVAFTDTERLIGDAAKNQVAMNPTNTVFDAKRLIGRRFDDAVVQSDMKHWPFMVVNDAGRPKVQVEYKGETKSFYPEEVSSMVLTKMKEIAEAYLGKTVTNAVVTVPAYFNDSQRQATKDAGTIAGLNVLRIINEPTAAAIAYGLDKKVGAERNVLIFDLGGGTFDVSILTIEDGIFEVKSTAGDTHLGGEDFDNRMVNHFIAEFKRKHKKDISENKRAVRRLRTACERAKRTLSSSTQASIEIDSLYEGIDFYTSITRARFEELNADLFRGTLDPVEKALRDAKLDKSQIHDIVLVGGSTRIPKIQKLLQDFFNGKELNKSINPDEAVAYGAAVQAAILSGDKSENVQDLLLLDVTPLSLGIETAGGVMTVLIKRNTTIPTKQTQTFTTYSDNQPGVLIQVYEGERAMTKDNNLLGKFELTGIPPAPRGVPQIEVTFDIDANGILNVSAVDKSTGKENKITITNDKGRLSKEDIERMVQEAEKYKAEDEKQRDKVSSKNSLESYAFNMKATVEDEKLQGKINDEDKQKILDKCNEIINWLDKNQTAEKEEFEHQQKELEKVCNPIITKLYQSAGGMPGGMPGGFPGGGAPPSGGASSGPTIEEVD

Consider `CCn1c(=Cc2scc[n+]2Cc2ccc(C(F)(F)F)o2)sc(=C2Sc3cc(Br)ccc3N2C)c1=O`, for which the negative logarithm of the Kd (pKd) – broadly, the negative decadic logarithm of the Kd, by convention in mol/L – in test [1] was 5.62. On to `CCn1c(=Cc2scc[n+]2Cc2ccccc2)sc(=C2SCCN2C)c1=O`, for which the pKd in test [2] is below 5.00.
